The subject of series [1] is Mus musculus. In words: Reduction of haloperidol-induced catalepsy in orally dosed CD1 mouse. In kind it is functional. Conditions: CD1, po. The procedure, abridged:
(§1)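 Male CD-1 mice (25–30 g) received haloperidol 3 mg/kg sc. Bar test used a 4.5 cm high, 1 cm bar with a 120 s cutoff, measured every 30 min. Once baseline catalepsy was stable (about 3 h), compound or vehicle was given by oral gavage. Catalepsy was then scored every 30 min for 2 h. Analysis was one-way ANOVA with Dunnett's post hoc test.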

Another series addresses T1, Adenosine receptor A1 (Rattus norvegicus, UniProt P25099).
T1 sequence (P25099 whole entry): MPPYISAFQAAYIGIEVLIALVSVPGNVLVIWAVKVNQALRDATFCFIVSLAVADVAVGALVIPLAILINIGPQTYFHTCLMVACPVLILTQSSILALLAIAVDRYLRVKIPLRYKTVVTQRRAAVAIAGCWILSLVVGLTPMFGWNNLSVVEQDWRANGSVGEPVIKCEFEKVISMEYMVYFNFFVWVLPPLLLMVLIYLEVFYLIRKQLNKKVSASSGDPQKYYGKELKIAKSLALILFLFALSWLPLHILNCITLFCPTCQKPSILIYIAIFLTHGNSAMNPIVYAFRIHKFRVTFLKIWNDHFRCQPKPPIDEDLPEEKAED
In words: Displacement of [3h]DPCPX from adenosine A receptor in rat cerebral cortex membrane.

Another series addresses Adenosine receptor A2a (Rattus norvegicus, UniProt P30543). In words: Displacement of [3H]ZM241385 from adenosine A2A receptor in rat brain membrane. In kind it is cell membranes.
The subject of another series is Rattus norvegicus. Kind of series: Reduction of haloperidol-induced catalepsy in orally dosed Sprague-Dawley rat. In kind it is functional. Conditions: po. The method, boiled down: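 Male Sprague–Dawley rats (225–275 g) were given haloperidol 1 mg/kg, with bar tests every 30 min (1 cm bar, 10 cm high, 120 s maximum). After a stable cataleptic baseline at about 3 h, compound or vehicle was dosed by oral gavage. The bar test was repeated every 30 min for 2 h. Data were analyzed by one-way ANOVA with Dunnett's test.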

Series [2] can be described thus: Metabolic stability in rat liver microsomes at 2 uM after 15 mins. It is filed as ADME, Microsome. The conditions noted are these: read-out: Stability. The procedure, abridged:
(§2)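 Test compound at 2 μM final was incubated at 37 °C with shaking in Sprague–Dawley rat liver microsomes in 66 mM potassium phosphate pH 7.4. An NADP+/glucose-6-phosphate/MgCl2/G6P dehydrogenase regenerating system was present. Aliquots taken at 0, 15, 30 and 60 min were quenched in acetonitrile containing DPCPX internal standard. Percent parent remaining was measured by LC/MS.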

Series [3] can be described thus: Metabolic stability in rat liver microsome at 2 uM after 60 mins. In kind it is ADME. The conditions noted are these: liver microsomes, read-out: Stability. The procedure, abridged:
as §2
A general note: Microsomes from liver hold many membrane-bound enzymes, among them those of drug oxidation.

Series [4] in a line: Metabolic stability in rat liver microsome at 2 uM after 30 mins. It is filed as ADME. Conditions: liver microsomes, read-out: Stability. The method, boiled down:
as §2

The subject of series [5] is Mus musculus. Kind of series: Reduction of haloperidol-induced catalepsy in CD1 mouse within 30 mins at 3 mg/kg, po. It is filed as functional. Also on record: scale not given: the % may be the effect or the level left. The method, boiled down: as §1

pKi: −log10 of the molar value. Where only a bound is given, the exact number is not on record here.

Sequence of Adenosine receptor A2a (P30543 whole entry): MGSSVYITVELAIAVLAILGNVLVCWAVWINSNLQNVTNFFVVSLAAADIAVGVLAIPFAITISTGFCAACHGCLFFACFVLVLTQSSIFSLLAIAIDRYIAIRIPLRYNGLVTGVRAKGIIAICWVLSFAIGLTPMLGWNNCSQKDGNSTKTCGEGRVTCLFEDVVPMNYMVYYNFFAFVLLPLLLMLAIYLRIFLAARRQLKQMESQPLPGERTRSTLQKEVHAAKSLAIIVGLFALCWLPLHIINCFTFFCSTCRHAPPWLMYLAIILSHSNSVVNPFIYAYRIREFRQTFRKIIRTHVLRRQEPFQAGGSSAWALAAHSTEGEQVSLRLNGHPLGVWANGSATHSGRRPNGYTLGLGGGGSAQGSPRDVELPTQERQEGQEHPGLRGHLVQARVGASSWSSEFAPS

`Nc1nc(NC[C@H]2CCCN2Cc2c(F)cccc2F)nc2nc(-c3ccco3)nn12`: the 50% effective dose (ED50) in the series with Mus musculus [1] and with Rattus norvegicus was 10 mg/kg throughout. The inhibitory constant (Ki) on Adenosine receptor A1 is 427 nM (antagonist); on Adenosine receptor A2a, 3.6 nM (antagonist).
As for `Cn1nc(C(F)(F)F)c(CN2CCN(c3nc(N)n4nc(-c5ccco5)nc4n3)CC2)c1Cl`, the 50% effective dose (ED50) in the series with Mus musculus [1] and in the series with Rattus norvegicus was 3 mg/kg throughout. Moreover, the remaining at 0.25 h, 2 µM in series [2] was 14%.
In the case of `Nc1nc(N2CCN3CCC[C@@H]3C2)nc2nc(-c3ccco3)nn12`, the remaining at 1 h, 2 µM in series [3] turned out to be 61%. The remaining at 0.25 h, 2 µM in series [2] worked out at 67%. For the same compound, the pKi at Adenosine receptor A1 is 5.92. Besides, the Ki on Adenosine receptor A2a is recorded as 30 nM (antagonist). Besides, in series [4], the remaining at 0.5 h, 2 µM came out at 75%.
In the case of `Nc1nc(N2CCN3CCC[C@H]3C2)nc2nc(-c3ccco3)nn12`, in series [3], the remaining at 1 h, 2 µM was 36%. For the same compound, the remaining at 0.25 h, 2 µM in series [2] was 69%. The compound further gave a pKi on Adenosine receptor A1 of under 6.30. Moreover, at Adenosine receptor A2a, the Ki is 46 nM (antagonist). Further, the remaining at 0.5 h, 2 µM in series [4] was found to be 54%.
On to `Nc1nc(N2CCN3C[C@@H](COc4ccc5ncccc5c4)CC[C@H]3C2)nc2nc(-c3ccco3)nn12`, for which, in series [3], the remaining at 1 h, 2 µM amounted to 16%. Also, the remaining at 0.25 h, 2 µM in series [2] is 42%. The compound further had a negative logarithm of the Ki (pKi) at Adenosine receptor A1 of 5.46. Moreover, the Ki at Adenosine receptor A2a was 0.6 nM (antagonist). Also, in series [4], the remaining at 0.5 h, 2 µM was determined as 25%.
In the case of `Nc1nc(N2CCN3[C@@H](CO)CCC[C@H]3C2)nc2nc(-c3ccco3)nn12` (racemic), the negative-log Ki (pKi) at Adenosine receptor A1 is 5.89. Besides, the Ki at Adenosine receptor A2a is given as 3 nM (antagonist).
`Nc1nc(N2CCN3C[C@H](COc4ccccc4)CC[C@H]3C2)nc2nc(-c3ccco3)nn12` (racemic): the pKi on Adenosine receptor A1 is under 6.30. Also, the Ki on Adenosine receptor A2a is on record as 53 nM (antagonist).
On Adenosine receptor A1, `Nc1nc(N2CCN3C[C@H](CO)CC[C@H]3C2)nc2nc(-c3ccco3)nn12` (racemic) showed a pKi of 5.21. Besides, the inhibition constant Ki at Adenosine receptor A2a is 71 nM (antagonist).
In the same order, the values of `Nc1nc(N2CCN3[C@@H](CO)CCC[C@H]3C2)cc2nc(-c3ccco3)nn12` (racemic) are under 6.30 and 110 nM (antagonist).
In the case of `Nc1nc(N2CCN3CCCCC3C2)cc2nc(-c3ccco3)nn12` (racemic), the negative-log Ki (pKi) on Adenosine receptor A1 was under 6.30. Further, the Ki at Adenosine receptor A2a is 140 nM (antagonist).
In the case of `Nc1nc(NC[C@@H]2CC[C@@H]3CN(c4ncccn4)CCN3C2)nc2nc(-c3ccco3)nn12` (racemic), the remaining at 1 h, 2 µM in series [3] stood at 43%. Moreover, in series [2], the remaining at 0.25 h, 2 µM was found to be 89%. The same compound showed a pKi at Adenosine receptor A1 of 5.80. Also, the Ki at Adenosine receptor A2a is on record as 0.3 nM (antagonist). The remaining at 0.5 h, 2 µM in series [4] was found to be 65%.
`Nc1nc(N2CCN3C[C@@H](COc4ccccc4)CC[C@H]3C2)nc2nc(-c3ccco3)nn12` (racemic) gave a pKi on Adenosine receptor A1 of under 6.30. For the same compound, the Ki on Adenosine receptor A2a is 21 nM (antagonist).
The matching figures for `COc1ccc(OC[C@H]2CC[C@H]3CN(c4nc(N)n5nc(-c6ccco6)nc5n4)CCN3C2)cc1` (racemic): under 6.30 and 35 nM (antagonist).
The compound `Nc1nc(N2CCN3C[C@@H](COc4ccccc4F)CC[C@H]3C2)nc2nc(-c3ccco3)nn12` (racemic) showed a pKi on Adenosine receptor A1 of under 6.30. In addition, the Ki on Adenosine receptor A2a is listed as 0.9 nM (antagonist).
`Nc1nc(N2CCN3C[C@@H](COc4ccc(F)cc4)CC[C@H]3C2)nc2nc(-c3ccco3)nn12` (racemic) gave a pKi at Adenosine receptor A1 of under 6.30. For the same compound, the Ki at Adenosine receptor A2a is listed as 4 nM (antagonist).
On to `Nc1nc(N2CCN3C[C@@H](CO)CC[C@H]3C2)cc2nc(-c3ccco3)nn12` (racemic), for which the Activity in the series on Mus musculus [5] was over 50%. In series [3], the remaining at 1 h, 2 µM is 85%. Besides, the remaining at 0.25 h, 2 µM in series [2] is 100%. The pKi on Adenosine receptor A1 was under 6.30. Besides, the inhibition constant (Ki) at Adenosine receptor A2a is listed as 96 nM (antagonist). Further, the remaining at 0.5 h, 2 µM in series [4] worked out at 100%.
On to `Nc1nc(N2CCN3C[C@@H](COc4cccc(F)c4)CC[C@H]3C2)nc2nc(-c3ccco3)nn12` (racemic), for which the remaining at 1 h, 2 µM in series [3] was 12%. The remaining at 0.25 h, 2 µM in series [2] turned out to be 57%. In addition, the negative-log Ki (pKi) on Adenosine receptor A1 was 5.48. Moreover, on Adenosine receptor A2a, the inhibitory constant (Ki) is listed as 0.2 nM (antagonist). The remaining at 0.5 h, 2 µM in series [4] came to 36%.
The matching figures for `Nc1cc(N2CCN3C[C@@H](CO)CC[C@H]3C2)nc2nc(-c3ccco3)nn12` (racemic): 51%, 97%, under 6.30, 230 nM (antagonist) and 81%.
In the case of `Nc1cc(N2CCN3C[C@@H](COc4ccccc4)CC[C@H]3C2)nc2nc(-c3ccco3)nn12` (racemic), the negative logarithm of the Ki (pKi) on Adenosine receptor A1 is under 6.30. Further, the Ki at Adenosine receptor A2a is given as 45 nM (antagonist).
On to `Nc1cc(N2CCN3CCCCC3C2)nc2nc(-c3ccco3)nn12` (racemic), for which the negative logarithm of the Ki (pKi) at Adenosine receptor A1 was under 6.30. Further, the inhibition constant (Ki) on Adenosine receptor A2a is 38 nM (antagonist).
In the same order, the values of `Nc1nc(N2CCN3[C@@H](COc4ccccc4)CCC[C@H]3C2)nc2nc(-c3ccco3)nn12` (racemic) are under 6.30 and 13 nM (antagonist).
For `Nc1nc(N2CCN3C[C@H](CO)CC[C@H]3C2)cc2nc(-c3ccco3)nn12` (racemic), on Adenosine receptor A1, the pKi is under 6.00. The Ki at Adenosine receptor A2a is given as 240 nM (antagonist).
In the series on Mus musculus [5], `Nc1nc(N2CCN3C[C@@H](CO)CC[C@H]3C2)nc2nc(-c3ccco3)nn12` (racemic) gave an Activity of over 50%. The remaining at 1 h, 2 µM in series [3] was found to be 100%. Also, the remaining at 0.25 h, 2 µM in series [2] is 100%. The inhibition constant (Ki) on Adenosine receptor A1 is given as 660 nM (antagonist); on Adenosine receptor A2a, 45 nM (antagonist). Further, the remaining at 0.5 h, 2 µM in series [4] amounted to 100%.
For `Nc1cc(N2CCN3C[C@H](CO)CC[C@H]3C2)nc2nc(-c3ccco3)nn12` (racemic), the negative logarithm of the Ki (pKi) on Adenosine receptor A1 is under 6.00. For the same compound, at Adenosine receptor A2a, the Ki is reported as 860 nM (antagonist).
As for `Nc1cc(N2CCN3[C@@H](CO)CCC[C@H]3C2)nc2nc(-c3ccco3)nn12` (racemic), the negative-log Ki (pKi) at Adenosine receptor A1 was under 6.30. The inhibitory constant (Ki) at Adenosine receptor A2a is reported as 610 nM (antagonist).
In turn, `COc1ccc(OC[C@@H]2CC[C@H]3CN(c4nc(N)n5nc(-c6ccco6)nc5n4)CCN3C2)cc1` (racemic) had a negative-log Ki (pKi) on Adenosine receptor A1 of under 6.30. At Adenosine receptor A2a, the inhibitory constant (Ki) is reported as 70 nM (antagonist).
Compound `NC[C@H]1CC[C@H]2CN(c3nc(N)n4nc(-c5ccco5)nc4n3)CCN2C1` (racemic) showed a pKi at Adenosine receptor A1 of under 6.30. On Adenosine receptor A2a, the inhibition constant Ki is given as 16 nM (antagonist).
Take `Nc1nc(N2CCN3CCCCC3C2)nc2nc(-c3ccco3)nn12` (racemic): the inhibition constant Ki on Adenosine receptor A1 is 860 nM (antagonist); on Adenosine receptor A2a, 12 nM (antagonist).

Usually ED50 stands for the dose that gives a 50% effect, or the effect in half of the subjects. One may read the Ki as a dissociation constant, usually derived from enzyme kinetics or from competition with a known ligand. In general, pKi refers to −log10 of the Ki, conventionally taken in molar units.
